Data as given in ChEMBL document CHEMBL2331531, “Synthesis and biological evaluation of urea derivatives as highly potent and selective rho kinase inhibitors” (J Med Chem, 2013).

Assays:
[1] = Inhibition of ROCK-mediated myosin light chain bisphosphorylation in rat A7R5 cells after 1 hr by fluorescence assay in presence of L-alpha-lysophosphatidic acid; assay type: cell-based
Method in brief: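 A7r5 cells in 20% FBS DMEM, plated 5000/well overnight, serum-starved 4 h in 0.05% FBS DMEM; compound 13333 nM to 18 nM final for 1 h, then 10 μM LPA 10 min; fixed, permeabilized, anti-ppMLC plus IR800 secondary; infrared scan, ppMLC signal normalized to TO-PRO-3 nuclear signal. IC50 as mean of two or more experiments.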

[2] = Half life in human liver microsomes; assay type: ADME, Microsome
[3] = Inhibition of PKA (unknown origin) after 70 mins by luminescence assay; set-up: species or system Homo sapiens
[4] = biological target: Rho-associated protein kinase 2 (Homo sapiens, UniProt O75116); test: Inhibition of ROCK2 (unknown origin) after 4 hrs by HTRF assay
[5] = Clearance in Sprague-Dawley rat at 1 mg/kg, iv by LC-MS/MS analysis; assay type: ADME, organism-based; set-up: dose 1 mg/kg, route intravenous; conditions: in vivo
[6] = Aqueous solubility in potassium phosphate buffer at pH 5.5 after 24 hrs by HPLC analysis; assay type: physicochemical; conditions: pH 5.5, 24 h
CYP2C9 = CYP2C9 (Homo sapiens, UniProt P11712); test: Inhibition of CYP2C9 (unknown origin)-mediated tolbutamide hydroxylation to hydroxy tolbutamide at 10 uM relative to control; assay type: ADME; conditions: probe tolbutamide
[7] = biological target: Rho-associated protein kinase 1 (Homo sapiens, UniProt Q13464); test: Inhibition of ROCK1 (unknown origin) after 4 hrs by HTRF assay
[8] = Half life in Sprague-Dawley rat at 1 mg/kg, iv by LC-MS/MS analysis; assay type: ADME, organism-based; set-up: dose 1 mg/kg, route intravenous; conditions: in vivo
[9] = Volume of distribution in Sprague-Dawley rat at 1 mg/kg, iv by LC-MS/MS analysis; assay type: ADME, organism-based; set-up: dose 1 mg/kg, route intravenous; conditions: in vivo
CYP3A4 = CYP3A4 (Homo sapiens, UniProt P08684); test: Inhibition of CYP3A4 (unknown origin)-mediated midazolam hydroxylation to 1'-Hydroxymidazolam at 10 uM relative to control; assay type: ADME; conditions: probe midazolam
CYP1A2 = biological target: T1, CYP1A2 (Homo sapiens, UniProt P05177); test: Inhibition of CYP1A2 (unknown origin)-mediated phenaceten demethylation to acetaminophen at 10 uM relative to control; assay type: ADME; conditions: probe phenacetin (printed: phenaceten)
T1 sequence (P05177 whole entry): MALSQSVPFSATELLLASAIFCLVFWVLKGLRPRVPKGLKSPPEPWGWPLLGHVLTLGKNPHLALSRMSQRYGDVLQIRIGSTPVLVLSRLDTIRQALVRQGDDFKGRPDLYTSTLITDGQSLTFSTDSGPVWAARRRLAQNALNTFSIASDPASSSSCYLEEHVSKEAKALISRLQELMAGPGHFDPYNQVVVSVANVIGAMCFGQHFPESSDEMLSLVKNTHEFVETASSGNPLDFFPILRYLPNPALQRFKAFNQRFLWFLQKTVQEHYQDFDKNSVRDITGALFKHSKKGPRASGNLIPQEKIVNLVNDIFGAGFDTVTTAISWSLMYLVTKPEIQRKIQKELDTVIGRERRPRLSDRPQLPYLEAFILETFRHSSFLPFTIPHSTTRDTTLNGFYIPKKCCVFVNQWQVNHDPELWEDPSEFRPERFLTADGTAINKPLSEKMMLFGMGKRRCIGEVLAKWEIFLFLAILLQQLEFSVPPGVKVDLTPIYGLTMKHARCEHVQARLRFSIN

[10] = Cmax in Sprague-Dawley rat at 1 mg/kg, iv by LC-MS/MS analysis; assay type: ADME, organism-based; set-up: dose 1 mg/kg, route intravenous; conditions: in vivo
[11] = Oral bioavailability in Sprague-Dawley rat at 2 mg/kg by LC-MS/MS analysis; assay type: ADME, organism-based; conditions: in vivo
[12] = AUC in Sprague-Dawley rat at 1 mg/kg, iv by LC-MS/MS analysis; assay type: ADME, organism-based, Plasma; set-up: dose 1 mg/kg, route intravenous; conditions: Sprague-Dawley, plasma
CYP2D6 = CYP2D6 (Homo sapiens, UniProt P10635); test: Inhibition of CYP2D6 (unknown origin)-mediated bufuralol hydroxylation to 4'-Hydroxybufuralol at 10 uM relative to control; assay type: ADME; conditions: probe bufuralol
MAP kinase p38 = MAP kinase p38 (Homo sapiens, UniProt O15264+Q15759+Q16539+P53778); test: Inhibition of p38 (unknown origin) using biotinylated Flag-ATF2 as substrate after 30 mins by HTRF assay; assay type: protein assay
[13] = biological target: Mitogen-activated protein kinase 10 (Homo sapiens, UniProt P53779); test: Inhibition of JNK3 alpha1 (unknown origin) using biotinylated Flag-ATF2 as substrate after 15 mins by HTRF assay
Chain of Mitogen-activated protein kinase 10 (P53779 whole entry): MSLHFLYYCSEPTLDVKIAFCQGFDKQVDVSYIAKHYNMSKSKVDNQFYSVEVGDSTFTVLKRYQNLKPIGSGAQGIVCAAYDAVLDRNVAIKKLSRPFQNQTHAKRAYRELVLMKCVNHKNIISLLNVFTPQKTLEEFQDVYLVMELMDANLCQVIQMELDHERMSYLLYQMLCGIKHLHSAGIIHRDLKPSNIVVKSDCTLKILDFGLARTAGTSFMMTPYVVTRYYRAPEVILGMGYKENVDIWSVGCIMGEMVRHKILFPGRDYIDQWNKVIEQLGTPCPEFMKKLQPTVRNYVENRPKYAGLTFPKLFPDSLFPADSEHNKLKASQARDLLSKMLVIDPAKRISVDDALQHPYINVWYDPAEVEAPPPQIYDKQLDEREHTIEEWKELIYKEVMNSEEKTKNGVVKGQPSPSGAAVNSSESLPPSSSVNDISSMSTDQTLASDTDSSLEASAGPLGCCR

Chain of CYP2C9 (P11712 whole entry): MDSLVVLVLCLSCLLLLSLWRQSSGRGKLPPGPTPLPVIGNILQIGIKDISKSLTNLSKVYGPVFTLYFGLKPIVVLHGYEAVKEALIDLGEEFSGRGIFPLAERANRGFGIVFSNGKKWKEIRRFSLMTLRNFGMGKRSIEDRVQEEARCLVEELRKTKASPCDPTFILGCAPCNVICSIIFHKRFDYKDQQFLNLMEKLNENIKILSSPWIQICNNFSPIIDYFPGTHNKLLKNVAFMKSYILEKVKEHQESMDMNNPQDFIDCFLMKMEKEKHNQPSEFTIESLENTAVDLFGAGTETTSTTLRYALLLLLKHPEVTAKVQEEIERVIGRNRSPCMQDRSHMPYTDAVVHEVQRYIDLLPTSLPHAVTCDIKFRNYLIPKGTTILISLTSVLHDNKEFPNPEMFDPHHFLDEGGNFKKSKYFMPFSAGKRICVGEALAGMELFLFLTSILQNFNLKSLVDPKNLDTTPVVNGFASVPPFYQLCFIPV
Chain of Rho-associated protein kinase 2 (O75116 whole entry): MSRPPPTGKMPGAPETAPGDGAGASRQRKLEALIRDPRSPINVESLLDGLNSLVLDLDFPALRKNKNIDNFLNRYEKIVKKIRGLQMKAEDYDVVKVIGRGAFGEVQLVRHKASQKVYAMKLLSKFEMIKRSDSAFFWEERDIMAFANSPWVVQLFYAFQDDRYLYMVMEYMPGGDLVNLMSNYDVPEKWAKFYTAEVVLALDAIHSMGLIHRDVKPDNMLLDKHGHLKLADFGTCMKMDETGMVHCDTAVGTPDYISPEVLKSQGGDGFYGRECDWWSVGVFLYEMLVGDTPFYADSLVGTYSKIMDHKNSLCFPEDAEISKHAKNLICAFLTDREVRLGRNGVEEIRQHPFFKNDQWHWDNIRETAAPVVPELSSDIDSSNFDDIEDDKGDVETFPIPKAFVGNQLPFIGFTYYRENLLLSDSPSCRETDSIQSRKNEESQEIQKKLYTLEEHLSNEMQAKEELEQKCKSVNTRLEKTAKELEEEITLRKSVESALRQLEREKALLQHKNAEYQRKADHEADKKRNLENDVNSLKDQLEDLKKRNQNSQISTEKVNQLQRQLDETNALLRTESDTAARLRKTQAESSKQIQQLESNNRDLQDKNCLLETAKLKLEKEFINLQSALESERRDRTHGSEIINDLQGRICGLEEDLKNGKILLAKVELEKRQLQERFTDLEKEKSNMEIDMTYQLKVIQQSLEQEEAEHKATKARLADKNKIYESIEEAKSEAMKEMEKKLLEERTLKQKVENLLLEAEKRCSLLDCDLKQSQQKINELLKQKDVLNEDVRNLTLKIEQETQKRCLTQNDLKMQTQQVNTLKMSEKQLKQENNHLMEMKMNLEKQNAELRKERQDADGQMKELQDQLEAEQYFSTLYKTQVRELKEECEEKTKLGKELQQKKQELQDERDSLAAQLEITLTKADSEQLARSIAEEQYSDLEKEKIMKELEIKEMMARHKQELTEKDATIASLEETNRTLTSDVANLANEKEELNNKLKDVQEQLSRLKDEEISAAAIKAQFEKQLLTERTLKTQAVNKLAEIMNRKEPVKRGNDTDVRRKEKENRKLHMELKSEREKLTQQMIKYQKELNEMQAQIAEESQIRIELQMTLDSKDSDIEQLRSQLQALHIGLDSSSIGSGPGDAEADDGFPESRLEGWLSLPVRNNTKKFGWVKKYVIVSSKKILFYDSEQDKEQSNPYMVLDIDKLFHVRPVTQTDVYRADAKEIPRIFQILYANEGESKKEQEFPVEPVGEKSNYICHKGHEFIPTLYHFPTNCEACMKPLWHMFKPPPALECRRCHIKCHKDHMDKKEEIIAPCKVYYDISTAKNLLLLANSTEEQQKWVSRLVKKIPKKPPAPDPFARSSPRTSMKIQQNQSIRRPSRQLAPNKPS
Chain of CYP3A4 (P08684 whole entry): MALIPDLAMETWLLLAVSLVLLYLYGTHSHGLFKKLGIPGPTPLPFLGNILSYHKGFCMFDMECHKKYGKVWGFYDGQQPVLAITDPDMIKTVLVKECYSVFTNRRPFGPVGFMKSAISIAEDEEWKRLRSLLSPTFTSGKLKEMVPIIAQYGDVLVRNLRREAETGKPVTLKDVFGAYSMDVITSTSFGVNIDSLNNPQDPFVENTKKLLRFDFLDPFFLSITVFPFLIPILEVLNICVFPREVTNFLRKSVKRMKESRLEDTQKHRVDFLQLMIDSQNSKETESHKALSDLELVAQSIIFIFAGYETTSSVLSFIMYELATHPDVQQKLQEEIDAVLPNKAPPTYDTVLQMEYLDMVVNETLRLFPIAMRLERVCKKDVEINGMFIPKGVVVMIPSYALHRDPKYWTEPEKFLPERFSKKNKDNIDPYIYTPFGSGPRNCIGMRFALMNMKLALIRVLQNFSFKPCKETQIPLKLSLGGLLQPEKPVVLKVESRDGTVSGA
Chain of Rho-associated protein kinase 1 (Q13464 whole entry): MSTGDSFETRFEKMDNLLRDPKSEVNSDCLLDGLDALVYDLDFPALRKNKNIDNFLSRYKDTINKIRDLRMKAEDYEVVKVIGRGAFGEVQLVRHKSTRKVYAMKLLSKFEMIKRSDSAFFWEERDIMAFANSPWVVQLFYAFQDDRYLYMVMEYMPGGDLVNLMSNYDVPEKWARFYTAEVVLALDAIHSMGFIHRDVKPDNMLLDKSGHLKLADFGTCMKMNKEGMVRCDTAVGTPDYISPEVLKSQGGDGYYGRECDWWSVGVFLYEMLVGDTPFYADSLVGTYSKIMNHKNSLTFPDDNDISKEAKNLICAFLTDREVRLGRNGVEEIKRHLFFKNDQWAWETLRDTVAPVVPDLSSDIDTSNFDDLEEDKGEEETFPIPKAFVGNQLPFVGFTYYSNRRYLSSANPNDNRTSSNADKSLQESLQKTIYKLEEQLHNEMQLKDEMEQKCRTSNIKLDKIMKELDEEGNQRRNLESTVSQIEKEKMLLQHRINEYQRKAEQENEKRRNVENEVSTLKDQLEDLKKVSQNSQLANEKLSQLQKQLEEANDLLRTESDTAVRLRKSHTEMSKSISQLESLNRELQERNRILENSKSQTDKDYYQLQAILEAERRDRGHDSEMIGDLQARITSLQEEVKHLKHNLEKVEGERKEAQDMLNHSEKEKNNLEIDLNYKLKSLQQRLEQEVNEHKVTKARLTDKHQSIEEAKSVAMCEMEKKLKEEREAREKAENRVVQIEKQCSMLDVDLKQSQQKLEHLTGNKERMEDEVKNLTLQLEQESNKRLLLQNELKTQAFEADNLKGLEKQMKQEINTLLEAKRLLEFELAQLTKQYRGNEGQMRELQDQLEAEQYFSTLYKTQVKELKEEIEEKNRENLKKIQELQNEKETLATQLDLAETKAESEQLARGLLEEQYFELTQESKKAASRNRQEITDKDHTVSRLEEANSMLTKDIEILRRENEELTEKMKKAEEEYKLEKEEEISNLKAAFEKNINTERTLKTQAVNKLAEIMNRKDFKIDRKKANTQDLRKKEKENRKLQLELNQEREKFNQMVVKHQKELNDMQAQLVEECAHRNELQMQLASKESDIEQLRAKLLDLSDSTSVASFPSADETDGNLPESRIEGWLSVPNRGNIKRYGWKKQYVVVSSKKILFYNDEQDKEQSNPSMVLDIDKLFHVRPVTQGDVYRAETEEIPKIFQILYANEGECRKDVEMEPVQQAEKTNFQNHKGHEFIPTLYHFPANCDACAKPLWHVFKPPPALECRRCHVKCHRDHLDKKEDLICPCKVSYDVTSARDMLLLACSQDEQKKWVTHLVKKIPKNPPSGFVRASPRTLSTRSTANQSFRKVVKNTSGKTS
Chain of CYP2D6 (P10635 whole entry): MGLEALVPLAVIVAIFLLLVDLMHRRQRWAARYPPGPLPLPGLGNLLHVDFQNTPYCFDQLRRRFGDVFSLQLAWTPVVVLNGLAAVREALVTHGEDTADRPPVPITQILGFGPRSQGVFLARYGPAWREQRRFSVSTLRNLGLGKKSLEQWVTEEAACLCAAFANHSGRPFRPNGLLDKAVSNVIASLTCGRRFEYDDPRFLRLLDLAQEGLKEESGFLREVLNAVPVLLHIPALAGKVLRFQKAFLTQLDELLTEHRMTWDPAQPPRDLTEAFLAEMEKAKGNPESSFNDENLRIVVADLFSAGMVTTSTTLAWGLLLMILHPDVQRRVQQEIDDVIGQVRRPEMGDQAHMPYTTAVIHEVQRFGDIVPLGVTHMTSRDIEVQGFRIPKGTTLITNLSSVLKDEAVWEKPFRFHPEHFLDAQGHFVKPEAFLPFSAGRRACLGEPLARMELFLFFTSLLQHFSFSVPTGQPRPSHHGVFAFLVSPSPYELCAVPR

O=C(Nc1ccc(-c2cn[nH]c2)cc1)NC(CCO)c1ccccc1 (stereo not given)
IC50 [1]: 48 nM
half-life [2]: > 120 min
IC50 [3]: 438 nM
IC50 [4]: 1 nM

O=C(Nc1ccc(-c2cn[nH]c2)cc1)NC(CO)c1ccccc1 (stereo not given)
IC50 [1]: 150 nM
half-life [2]: > 120 min
IC50 [3]: 389 nM
IC50 [4]: 2 nM

CN(C)CCC(NC(=O)Nc1ccc(-c2cn[nH]c2)cc1)c1ccccc1 (stereo not given)
clearance [5]: 91 mL/min/kg
solubility [6]: soluble
inhibition at 10 µM (CYP2C9): 16%
IC50 [7]: 6 nM
half-life [8]: 144 min
Vd [9]: 20 L/kg
inhibition at 10 µM (CYP3A4): 10%
inhibition at 10 µM (CYP1A2): -1%
Cmax [10]: 200 nM
bioavailability [11]: 0%
IC50 [1]: 40 nM
half-life [2]: > 60 min
IC50 [3]: 238 nM
AUC [12]: 0.5 µM·h
inhibition at 10 µM (CYP2D6): 59%
IC50 [4]: 2 nM

COc1cccc(CN(CCO)C(=O)Nc2ccc(-c3cn[nH]c3)cc2OCCO)c1
IC50 [1]: 220 nM
IC50 [3]: 615 nM
IC50 [4]: < 1 nM

COc1cccc(CN(CCN(C)C)C(=O)Nc2ccc(-c3cn[nH]c3)cc2OCCN(C)C)c1
IC50 [4]: 170 nM

COc1cccc(CN(CCN(C)C)C(=O)Nc2ccc(-c3cn[nH]c3)cn2)c1
solubility [6]: soluble
inhibition at 10 µM (CYP2C9): 5%
IC50 [7]: 10 nM
inhibition at 10 µM (CYP3A4): 8%
inhibition at 10 µM (CYP1A2): -21%
IC50 [1]: 28 nM
half-life [2]: 17 min
IC50 [3]: 470 nM
inhibition at 10 µM (CYP2D6): 51%
IC50 [4]: 2 nM

COc1cccc(CN(C(=O)Nc2ccc(-c3cn[nH]c3)cc2)C(C)C)c1
IC50 [1]: 67 nM
half-life [2]: 11 min
IC50 [3]: 18400 nM
IC50 [4]: 3 nM

COCCN(Cc1cccc(OC)c1)C(=O)Nc1ccc(-c2cn[nH]c2)cc1
IC50 [1]: 180 nM
half-life [2]: 21 min
IC50 [3]: 10500 nM
IC50 [4]: 17 nM

COc1cccc(CN(CCN)C(=O)Nc2ccc(-c3cn[nH]c3)cc2)c1
IC50 [1]: 8 nM
half-life [2]: > 120 min
IC50 [3]: 72 nM
IC50 [4]: < 1 nM

COc1cccc(CN(CCCN2CCCC2)C(=O)Nc2ccc(-c3cn[nH]c3)cc2)c1
IC50 [1]: 18 nM
half-life [2]: 59 min
IC50 [3]: 228 nM
IC50 [4]: 5 nM

COc1cccc(CN(CCN2CCOCC2)C(=O)Nc2ccc(-c3cn[nH]c3)cc2)c1
clearance [5]: 63 mL/min/kg
solubility [6]: soluble
inhibition at 10 µM (CYP2C9): 68%
IC50 [7]: 58 nM
IC50 (MAP kinase p38): > 20000 nM
half-life [8]: 132 min
Vd [9]: 3.5 L/kg
inhibition at 10 µM (CYP3A4): 51%
IC50 [13]: > 20000 nM
inhibition at 10 µM (CYP1A2): -37%
Cmax [10]: 1200 nM
bioavailability [11]: 4%
IC50 [1]: 138 nM
half-life [2]: 3 min
IC50 [3]: 3820 nM
AUC [12]: 0.6 µM·h
inhibition at 10 µM (CYP2D6): 82%
IC50 [4]: 13 nM

COc1cccc(CN(CCCN2CCOCC2)C(=O)Nc2ccc(-c3cn[nH]c3)cc2)c1
IC50 [1]: 84 nM
half-life [2]: 4 min
IC50 [3]: 724 nM
IC50 [4]: 4 nM

COc1cccc(CN(CCN2CCCCC2)C(=O)Nc2ccc(-c3cn[nH]c3)cc2)c1
clearance [5]: 86 mL/min/kg
solubility [6]: soluble
inhibition at 10 µM (CYP2C9): 56%
IC50 [7]: 14 nM
IC50 (MAP kinase p38): > 20000 nM
half-life [8]: 60 min
Vd [9]: 4.3 L/kg
inhibition at 10 µM (CYP3A4): 61%
IC50 [13]: > 20000 nM
inhibition at 10 µM (CYP1A2): 18%
Cmax [10]: 530 nM
bioavailability [11]: 0%
IC50 [1]: 17 nM
half-life [2]: 11 min
IC50 [3]: 338 nM
AUC [12]: 0.4 µM·h
inhibition at 10 µM (CYP2D6): 87%
IC50 [4]: 5 nM

COc1cccc(CN(CCCN2CCCCC2)C(=O)Nc2ccc(-c3cn[nH]c3)cc2)c1
IC50 [1]: 75 nM
half-life [2]: 14 min
IC50 [3]: 822 nM
IC50 [4]: 4 nM

O=C(Nc1ccc(-c2cn[nH]c2)cc1F)N(CCO)Cc1ccccc1
IC50 [1]: 33 nM
half-life [2]: > 120 min
IC50 [3]: 1020 nM
IC50 [4]: 14 nM

COc1cccc(C(CCO)NC(=O)Nc2ccc(-c3cn[nH]c3)cc2)c1 (stereo not given)
clearance [5]: 5.9 mL/min/kg
solubility [6]: soluble
inhibition at 10 µM (CYP2C9): 67%
IC50 [7]: 11 nM
half-life [8]: 42 min
Vd [9]: 0.25 L/kg
inhibition at 10 µM (CYP3A4): 37%
inhibition at 10 µM (CYP1A2): 3%
Cmax [10]: 12000 nM
bioavailability [11]: 4%
IC50 [1]: 40 nM
half-life [2]: 112 min
IC50 [3]: 4870 nM
AUC [12]: 7.9 µM·h
inhibition at 10 µM (CYP2D6): 37%
IC50 [4]: 2 nM

O=C(Nc1ccccc1)Nc1ccc(-c2cn[nH]c2)cc1
IC50 [3]: > 20000 nM
IC50 [4]: 304 nM

O=C(NCCc1ccccc1)Nc1ccc(-c2cn[nH]c2)cc1
IC50 [1]: > 2700 nM
IC50 [3]: 3100 nM
IC50 [4]: 88 nM

O=C(NCCCc1ccccc1)Nc1ccc(-c2cn[nH]c2)cc1
IC50 [3]: > 20000 nM
IC50 [4]: 1020 nM
